Screens: PubChem, several laboratories
ABHD5 PLIN5 PPI: ABHD5-PLIN5 protein interaction inhibition; Split G. princeps luciferase complementation, luminescence, 4 h; inhibition, % at 4 µM; 0.78% of 360,000 active;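 active = inhibition above the mean inhibition across every tested compound plus 3 SD, cut at about 22% in these data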;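 note: 0% = DMSO only wells and the 100% control is not disclosed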
Target sequence (Q00G26 whole entry, looked up): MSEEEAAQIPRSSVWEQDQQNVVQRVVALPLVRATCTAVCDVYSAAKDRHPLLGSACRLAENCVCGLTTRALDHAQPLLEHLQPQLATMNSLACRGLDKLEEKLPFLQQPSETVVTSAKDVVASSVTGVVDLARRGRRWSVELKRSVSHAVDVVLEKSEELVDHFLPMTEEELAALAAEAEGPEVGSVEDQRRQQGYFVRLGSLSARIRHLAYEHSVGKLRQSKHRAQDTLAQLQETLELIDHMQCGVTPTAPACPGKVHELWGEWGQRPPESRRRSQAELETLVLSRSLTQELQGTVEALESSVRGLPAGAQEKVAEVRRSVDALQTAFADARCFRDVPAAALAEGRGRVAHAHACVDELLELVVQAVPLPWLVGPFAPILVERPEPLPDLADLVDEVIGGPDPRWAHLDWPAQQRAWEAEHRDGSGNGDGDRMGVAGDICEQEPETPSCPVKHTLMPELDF
Target sequence (Q8WTS1 whole entry, looked up): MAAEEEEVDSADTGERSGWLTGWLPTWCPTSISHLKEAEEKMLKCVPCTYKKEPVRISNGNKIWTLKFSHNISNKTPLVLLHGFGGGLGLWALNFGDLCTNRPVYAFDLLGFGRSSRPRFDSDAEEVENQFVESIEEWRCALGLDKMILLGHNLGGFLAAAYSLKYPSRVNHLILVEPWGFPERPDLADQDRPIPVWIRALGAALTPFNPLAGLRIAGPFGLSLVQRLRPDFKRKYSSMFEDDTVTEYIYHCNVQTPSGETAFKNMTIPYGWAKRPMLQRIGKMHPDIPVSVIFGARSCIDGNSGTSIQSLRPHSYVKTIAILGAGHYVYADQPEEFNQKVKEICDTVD
Rpn11 block: inhibitors of human proteasome Rpn11. O00487. human 26S proteasome, Ub4-pepOG fluorescence polarization; 20S core pre-blocked with epoxomicin. inhibition, % at 20 µM. 0.59% of 360,000 active;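 active = inhibition at 20 µM, scaled to each plate's controls, above about 33%, limit read from the data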
Rin1-Abl PPI inh: blocks binding of human Rin1 to Abl | 0.4% of 360,000 active | AID 588664 | inhibition, % at 7.35 µM | TR-FRET Rin1/Abl binding, biochemical; in the data active = inhibition above about 5%, passing the limit was not always enough
XiGFP reactiv: X-chromosome reactivation activator; XiGFP mouse fibroblasts, % GFP-positive cells imaging, 3 d; cells co-treated with 5-aza-dC sensitizer; scaled so ellipticine positive control = 100%; activation, % at 7.58 µM; 0.055% of 360,000 active;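 active = mean normalized replicate activation at least 10% and every replicate at or above 10%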;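 note: 0% = median of on-plate neutral control wells and 100% = ellipticine 6 µM median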
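assay system = SV40-immortalized XiGFP fibroblast cells, line 68-5-11 | buffer or medium = DMEM plus 5-aza-dC sensitizer | doses = single-point pinned compound dosing | times = 3-day compound exposure, then 15 min fixation at room temperature | benchmarks = positive control ellipticine, 6 µM final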
NadD inh: NadD (S. aureus) enzyme inhibition | purified NadD enzyme, colorimetric absorbance read-out | inhibition, % at 20 µM | 0.78% of 360,000 active; in the data active = inhibition above about 26%
Rpn11 confirm: Rpn11 inhibition confirmation, single concentration | 29% of 1,900 active | purified human 26S proteasome, Ub4-pepOG fluorescence polarization; proteasome pretreated with epoxomicin | shares compounds with Rpn11 block | inhibition, % at 20 µM
MMP-2 inh: blocks human MMP-2, flagging nonselective RPN11 hits; shares compounds with Rpn11 block; recombinant MMP-2, FRET peptide cleavage fluorescence; inhibition, % at 20 µM; 4% of 1,900 active; AID 602330;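 note: human MMP-2 activated beforehand with APMA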
Thrombin inh: thrombin (bovine) inhibition counter-screen; shares compounds with Rpn11 block; bovine thrombin cleavage of Ub4-pepOG, fluorescence polarization; inhibition, % at 20 µM; 13% of 1,900 active;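 active = mean inhibition at least 40% at 20 µM, or signal 3 deviations below plate average, so some actives read negative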;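 note: plate controls were thrombin with DMSO for no effect and buffer wells lacking thrombin for full effect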
Active calls of the source: *; ! = repeats disagree. An excerpt weighted towards active compounds, which were near 1.9% of everything screened. Cut-off read from the data, not from the text of the source, unless noted: active = inhibition above about 40%; inactive = the rest.

What do the screens show for `COc1ccc(-c2cnc3c(c2)C(=O)N([C@@H](C)CO)C[C@H](C)[C@@H](CN(C)S(C)(=O)=O)O3)cc1`?
XiGFP reactiv: 0

How did COc1ccc(C(=O)/C=C2\Sc3ccccc3N2C)cc1 do in these assays?
ABHD5 PLIN5 PPI: 8; Rpn11 block: -3; Rin1-Abl PPI inh: 0; XiGFP reactiv: 0; NadD inh: -7

How did CCOC(=O)c1sc(NC(=O)/C=C/c2c(F)cccc2Cl)nc1C do in these assays?
ABHD5 PLIN5 PPI: 0; Rpn11 block: 48*; Rin1-Abl PPI inh: 1; XiGFP reactiv: 0; NadD inh: -4; Rpn11 confirm: 0; MMP-2 inh: 12; Thrombin inh: 8

Results for COc1ccc(Br)cc1C(=O)Nc1cccc(-c2nnc(-c3ccco3)o2)c1 ?
ABHD5 PLIN5 PPI: -2; Rpn11 block: 121*; Rin1-Abl PPI inh: 2; NadD inh: -8; Rpn11 confirm: 32; MMP-2 inh: -40; Thrombin inh: 2

Results for CC1CC2=C(NC(=S)NC2c2cccc(F)c2)/C(=C/c2cccc(F)c2)C1 (stereo not drawn) ?
ABHD5 PLIN5 PPI: 6; Rpn11 block: 6; Rin1-Abl PPI inh: 0; XiGFP reactiv: 0; NadD inh: 30

Results for COc1ccc(OCCCC(=O)Nc2nc(C)c(C(C)=O)s2)cc1 ?
ABHD5 PLIN5 PPI: -4; Rpn11 block: -3; Rin1-Abl PPI inh: -9; XiGFP reactiv: 0; NadD inh: -7

What do the screens show for `C[C@H]1CN([C@@H](C)CO)C(=O)Cc2cc(NC(=O)CCCCCC(=O)Nc3ccccc3N)ccc2O[C@H]1CN(C)S(=O)(=O)c1ccc(Cl)cc1`?
XiGFP reactiv: 0

How did CCn1c(SCc2nc3scc(-c4ccccc4)c3c(=O)[nH]2)nnc1-c1cccs1 do in these assays?
ABHD5 PLIN5 PPI: -4; Rpn11 block: 32; Rin1-Abl PPI inh: 2; XiGFP reactiv: 0; NadD inh: 19

Results for O=c1[nH]c2ccccc2nc1NCCN1CCOCC1 ?
ABHD5 PLIN5 PPI: 5; Rpn11 block: 43*; Rin1-Abl PPI inh: 0; NadD inh: -3; Rpn11 confirm: -13; MMP-2 inh: -17; Thrombin inh: -4

How did Nc1nc(-c2ccccc2)c(-c2ccccc2)n1N do in these assays?
ABHD5 PLIN5 PPI: 6; Rpn11 block: 56*; Rin1-Abl PPI inh: -1; XiGFP reactiv: 0; NadD inh: 2; Rpn11 confirm: 13; MMP-2 inh: -31; Thrombin inh: 14

How did CC(C)NC(=O)N(C)C[C@@H]1Oc2ccc(NS(=O)(=O)c3cn(C)cn3)cc2C(=O)N([C@@H](C)CO)C[C@H]1C do in these assays?
XiGFP reactiv: -1

How did CCOC(=O)COc1ccc2ccccc2c1/C=C/[N+](=O)[O-] do in these assays?
ABHD5 PLIN5 PPI: 8; Rpn11 block: 5; Rin1-Abl PPI inh: -1; XiGFP reactiv: 0; NadD inh: 4

How did Cc1ccc(C)c(N(CC(=O)NC2CCCCC2)C(=O)c2csnn2)c1 do in these assays?
ABHD5 PLIN5 PPI: 5; Rpn11 block: 0; Rin1-Abl PPI inh: 1; XiGFP reactiv: 0; NadD inh: 3

How did O=C(C[C@H]1CC[C@H](NC(=O)C2CCOCC2)[C@@H](CO)O1)NCC1CC1 do in these assays?
XiGFP reactiv: 0

Results for COc1ccccc1N=Nc1nc(-c2ccccc2)c(-c2ccccc2)[nH]1 ?
ABHD5 PLIN5 PPI: 14; Rpn11 block: 23; Rin1-Abl PPI inh: -1; XiGFP reactiv: 0; NadD inh: 21

How did COc1ccc(CC(=O)Nc2ccc(-c3nc4cc(C)ccc4o3)c(O)c2)cc1OC do in these assays?
ABHD5 PLIN5 PPI: 10; Rpn11 block: 66*; Rin1-Abl PPI inh: 0; NadD inh: 19; Rpn11 confirm: 9; MMP-2 inh: -23; Thrombin inh: 7

How did CCOC(=O)C1CCCN(C2=NC(=O)/C(=C/c3ccc(O)c(OC)c3)S2)C1 (stereo not drawn) do in these assays?
ABHD5 PLIN5 PPI: 2; Rpn11 block: 76*; Rin1-Abl PPI inh: -3; XiGFP reactiv: 0; NadD inh: 4; Rpn11 confirm: 43*; MMP-2 inh: -30; Thrombin inh: 26
